Assay outcomes: PubChem, Sanford-Burnham Center for Chemical Genomics
Hits are enriched below; roughly 2% of the tested compounds scored in any of these assays.
SUMO1 PPI mod: modulators of human SUMO1-mediated protein-protein interactions; P63165; SUMO1 binding to a labelled peptide, TR-FRET, 1 h; inhibition, % at 20 µM; actives 0.33% (n = 360,000); AID 602429; in the data active = inhibition above about 37%
Target sequence (P63165 whole entry, looked up): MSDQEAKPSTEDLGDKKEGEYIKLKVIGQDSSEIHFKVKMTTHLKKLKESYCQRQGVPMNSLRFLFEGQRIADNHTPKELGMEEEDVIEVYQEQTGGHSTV
LMPTP inh: blocks human LMPTP phosphatase; P24666; recombinant LMPTP-A, OMFP fluorogenic substrate, fluorescence intensity; inhibition, % at 20 µM; actives 0.22% (n = 360,000); AID 651560;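 active = compounds that cut the enzyme signal by at least half of the control window in the single-dose screen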;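 note: plate controls were DMSO wells with enzyme plus substrate for no effect and substrate without enzyme for full effect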
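Test system: LMPTP-A, protein tyrosine phosphatase of low molecular weight; Input: 0.625 nM enzyme; Incubation: 50 min dark incubation at room temperature; Signal: endpoint fluorescence intensity from OMFP dephosphorylation; Read-out basis: % inhibition versus control wells.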
STEP block: blocks human striatal-enriched tyrosine phosphatase. inhibition, % at 20 µM. recombinant STEP, OMFP fluorogenic substrate, fluorescence. AID 588621. P54829. actives 0.25% (n = 360,000);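 active = inhibition at 20 µM, scaled per plate between control wells, above about 37%, limit read from the data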;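 note: 0% = DMSO with enzyme and substrate and 100% = substrate only without enzyme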
Target sequence (P54829 whole entry, looked up): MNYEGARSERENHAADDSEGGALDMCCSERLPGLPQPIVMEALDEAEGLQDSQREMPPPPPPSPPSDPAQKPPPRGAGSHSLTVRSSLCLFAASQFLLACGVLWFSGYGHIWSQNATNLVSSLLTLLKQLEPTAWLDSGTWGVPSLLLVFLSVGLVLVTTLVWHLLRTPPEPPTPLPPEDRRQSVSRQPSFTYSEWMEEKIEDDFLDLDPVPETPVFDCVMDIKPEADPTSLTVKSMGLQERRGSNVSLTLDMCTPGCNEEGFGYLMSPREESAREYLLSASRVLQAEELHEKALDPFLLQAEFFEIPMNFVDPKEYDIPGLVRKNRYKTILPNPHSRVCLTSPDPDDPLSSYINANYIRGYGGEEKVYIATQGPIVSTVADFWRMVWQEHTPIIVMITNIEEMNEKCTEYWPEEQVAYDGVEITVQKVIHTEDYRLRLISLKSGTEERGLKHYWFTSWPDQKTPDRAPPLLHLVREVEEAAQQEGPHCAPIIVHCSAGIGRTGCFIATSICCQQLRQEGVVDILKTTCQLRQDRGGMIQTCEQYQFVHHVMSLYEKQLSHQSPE
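System: STEP (striatal-enriched tyrosine phosphatase) enzyme, cell-free; medium: Bis-Tris pH 6.0 buffer with DTT, detergent; dosing: 20 µM, 1% DMSO; times: reaction 20 min, ambient temperature; detection: fluorescence, 480/540 nm; read-out basis: normalized % inhibition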
DNMT1 block: DNMT1 (human) enzyme inhibition; P26358; DNMT1 molecular beacon, Hinp1I cleavage, fluorescence; inhibition (reported as % activation of signal), % at 10 µM; actives 0.83% (n = 360,000); AID 588458; in the data active = inhibition above about 50%
CSN deneddyl inh: blocks human CSN-mediated cullin deneddylation. Purified CSN, SCF-Nedd8-OG deneddylation, fluorescence polarization. actives 0.38% (n = 360,000). AID 651999. inhibition, % at 12.5 µM. Q92905;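 active = pattern-corrected inhibition above about 35%, with an unprinted fluorescence ratio check between 0.5 and 1.5, limit read from the data, passing the limit was not always enough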;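 note: 0% = enzyme with substrate and 100% = substrate without enzyme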
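Test system: Human Csn5 produced in HEK293T cells | Compound: 12.5 µM single point | Times: 90 min, room temperature | Signal: Fluorescence polarization readout | Read-out basis: % inhibition of substrate cleavage by Csn5 | Controls: no-enzyme wells high, enzyme-with-substrate wells low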
Scp-1 inhibitor: Scp-1 (human) phosphatase inhibition; Q9GZU7; Recombinant Scp1, phosphopeptide, malachite green phosphate absorbance; inhibition, % at 20 µM; actives 0.88% (n = 340,000);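 active = inhibition above about 50% at 20 µM, limit read from the data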;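 note: plate controls were DMSO wells with enzyme for no effect and wells lacking enzyme for full effect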
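Test system: SCP-1 phosphatase catalytic domain, residues 76-261 | Compound dosing: One concentration, 20 µM, with 1.0% DMSO | Schedule: 45 min room-temperature reaction, 5 min colour, 30 min stabiliser | Detection: Absorbance at 630 nm | Read-out basis: % inhibition of SCP-1 phosphate liberation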
Scp-1 conf: confirmation of human Scp-1 phosphatase inhibitors. shares compounds with Scp-1 inhibitor. recombinant SCP-1 catalytic domain, phosphate release, malachite green absorbance. inhibition, % at 20 µM. actives 61% (n = 2,500). AID 540281;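 note: plate controls were DMSO with enzyme for no effect and buffer wells lacking enzyme for full effect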
MG interference: counter-screen for Scp-1 inhibitors: colorimetric interference | shares compounds with Scp-1 inhibitor | Colorimetric interference counterscreen, malachite green absorbance 630 nm | apparent inhibition (interference), % at 20 µM | 2,500 tested, under 10 active | AID 540313;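 note: compounds added after enzyme reaction finished so only phosphate colour detection is probed; plate controls were DMSO wells with completed Scp-1 reaction for no effect and substrate wells lacking enzyme for full effect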
Scp-1 Tm shift: Scp-1 (human) binding by thermal shift | shares compounds with Scp-1 inhibitor | Recombinant SCP1, Sypro Orange thermal shift Tm | thermal shift relative to vanadate control, % at 40 µM | actives 25% (n = 1,500) | AID 540329;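 active = substances whose mean melting-temperature shift, as a percentage of the reference inhibitor's shift, reaches about 5.3%, limit read from the data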;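 note: 0% = Tm of DMSO wells and 100% = Tm with sodium orthovanadate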
Beacon interf DR: beacon fluorescence artifact, dose response counter-screen; IC50, µM; shares compounds with DNMT1 block; molecular beacon fluorescence, spectral interference counter-screen; 200 tested, under 10 active; call rule not given here
DNMT1 confirm: DNMT1 inhibition confirmation, single concentration; shares compounds with DNMT1 block; DNMT1 molecular beacon HinP1I cleavage, fluorescence; inhibition, % at 10 µM; actives 8% (n = 2,300);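 active = average inhibition of at least 30% in the single-concentration confirmation test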
Beacon interf: shows spectral interference in the DNMT1 beacon assay. DNMT1 molecular beacon spectral interference counterscreen, fluorescence 485/520. actives 1% (n = 2,300). activation (fluorescence interference), % at 10 µM. shares compounds with DNMT1 block;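 active = activation of at least 30% at 10 µM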;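 note: DNMT1 catalytic domain with a HinP1I cleavage step and a FAM/dabcyl DNA beacon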
The depositor's hits bear a star; nt = no result shown.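 Rule for the calls, unless noted: active = inhibition of at least 30% at 20 µM; inactive = the rest.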

SMILES	SUMO1 PPI mod	LMPTP inh	STEP block	DNMT1 block	CSN deneddyl inh	Scp-1 inhibitor	Scp-1 conf	MG interference	Scp-1 Tm shift	DNMT1 confirm	Beacon interf	others
CCCCCCN1C=CC(=C/C=C(\C#N)C(=O)OCC)C=C1	-54.4	12.4	-18.6	18.2	56.2	-10.8	nt	nt	nt	nt	nt
COc1ccc2c(c1OC)C(=O)N1c3ccccc3N=C(c3ccc([N+](=O)[O-])cc3)CC21 (stereo not drawn)	-25.1	-0.1	0.2	62.4*	1.6	-4.4	nt	nt	nt	-0.4	-2.1
COC(=O)c1cc(NC(=O)Cc2cccs2)cc(C(=O)OC)c1	2.6	47.5	21.1	57.8*	13.1	75.7*	64.8*	-17.8	6.3*	6.6	-1.7
Cc1ccc(C(=O)O)cc1-c1ccc(C=C2C(=O)c3ccccc3C2=O)o1	13.3	13.3	41.8*	72.5*	27.4	79.3*	46.9*	-23.2	12.1*	6.8	-0.3
O=C1C2CC=C(Cl)CC2C(=O)N1CCC[n+]1cccc2ccccc21 (stereo not drawn)	-18.9	0.8	-4.7	-4.3	2.0	-1.3	nt	nt	nt	nt	nt
COc1ccc(NC(=S)N2CCC(C(=O)c3ccc(C)cc3)CC2)cc1	4.6	0.7	3.0	81.3*	4.4	-2.2	nt	nt	nt	2.0	3.4
CCc1nc(Nc2ccc(OC)c(OC)c2)c2nnn(Cc3ccccc3Cl)c2n1	0.4	5.0	4.5	105.2*	-1.6	8.6	nt	nt	nt	1.7	6.4
CSC1=N/C(=C\c2ccc(Br)o2)C(=O)S1	14.5	23.6	23.2	100.5*	42.9*	83.7*	53.5*	-22.2	4.7	-1.8	0.2
COC(=O)C/C(O)=C(/N=Nc1cccc(C(F)(F)F)c1)C(=O)OC	-0.8	0.0	0.1	0.9	6.2	14.0	nt	nt	nt	nt	nt
CCOC(=O)c1cc(-c2ccc(N3CCOCC3)cc2)nn1-c1ccccc1C(=O)O	105.6*	57.5*	95.7*	94.2*	29.6	80.2*	63.9*	-15.0	-12.6	34.5*	-4.4	Beacon interf DR=>99
Cc1ccoc1C(=O)NCc1occc1C(=O)O	9.0	-0.8	13.8	57.4*	5.7	50.1*	34.5*	-18.1	-4.1	-0.7	-0.5
S=c1[nH]nc(-c2ccco2)n1/N=C/C=C/c1ccco1	13.5	2.1	4.9	82.6*	38.2*	5.4	nt	nt	nt	1.9	3.3
CC1CCCCC1NC(=O)COC(=O)c1c2c(nc3ccccc13)/C(=C\c1ccco1)CC2 (stereo not drawn)	22.3	50.4*	24.3	85.4*	35.3	50.2*	60.5*	-8.2	9.4*	10.3	1.8
C=CCOc1ccc(C2/C(=C(/O)c3ccc(OC)cc3)C(=O)C(=O)N2CCN2CCNCC2)cc1 (stereo not drawn)	-0.4	7.8	-1.8	0.5	5.6	-12.3	nt	nt	nt	nt	nt
O=C(COC(=O)c1c2c(nc3ccccc13)/C(=C\c1ccco1)CC2)NC1CCCC1	41.8*	65.2*	17.5	97.3*	32.1	90.7*	61.0*	-14.2	15.1*	20.1	-2.4
CC1=NN(c2ccc(C)c(C)c2)C(=O)/C1=C\C=C\c1ccc([N+](=O)[O-])o1	-5.7	5.5	2.6	91.1*	4.0	65.1*	nt	nt	nt	14.1	-3.2
COc1ccc(/C=N/NC(=O)c2cc3c(ccc4ccccc43)o2)cc1OC	24.8	0.3	0.0	-9.8	17.2	-2.2	nt	nt	nt	nt	nt
Cc1ccc(-c2nn3c(C)nnc3s2)cc1NC(=O)c1ccc(-c2cccc(Cl)c2)o1	2.8	7.5	7.3	16.6	10.6	10.9	nt	nt	nt	nt	nt
O=C(/C=C/c1ccco1)N1CCN(S(=O)(=O)c2ccccc2)CC1	5.7	9.8	18.2	66.1*	11.8	73.0*	69.5*	-9.8	-10.2	4.4	3.8
O=C(NN=Cc1ccc(O)c(O)c1)c1ccccc1	-5.7	3.6	1.6	12.7	-5.8	nt	nt	nt	nt	nt	nt
O=C(Nc1ccc(N2CCCC2)cc1)c1ccc(Br)cc1	-54.1	8.9	1.6	57.5*	7.4	-0.6	nt	nt	nt	12.9	-5.8
O=C(Cn1cnc2scc(-c3cccc([N+](=O)[O-])c3)c2c1=O)NCc1ccco1	-7.2	21.4	7.5	82.9*	27.1	77.7*	70.3*	-11.5	10.6*	16.5	-1.4
COc1ccc(Br)cc1C1=CC(=O)C[C@H](c2ccc(F)cc2)C1	1.5	3.4	0.1	-10.5	2.9	nt	nt	nt	nt	nt	nt
C/C(=N\NC(=O)c1ccc([N+](=O)[O-])cc1)c1c(O)cc(C)oc1=O	-6.7	-1.4	-4.9	1.3	-8.0	-6.0	nt	nt	nt	nt	nt
Cc1ccnc(NS(=O)(=O)c2ccc(NC(=O)Cc3cccs3)cc2)n1	15.1	14.4	0.7	89.5*	26.7	59.9*	73.3*	-5.4	6.8*	22.1	-3.4	Beacon interf DR=>99
COc1ccc(OC)c(NC(=O)C2(C)CCN2CCc2ccccc2)c1 (stereo not drawn)	5.1	0.9	4.3	2.9	0.0	nt	nt	nt	nt	nt	nt
O=C(CC1OC(=O)c2ccccc21)NNC(=O)c1ccc(F)cc1 (stereo not drawn)	0.8	-1.2	-0.9	-1.6	0.2	-8.6	-12.5	-15.3	nt	nt	nt
Cc1cc(C)n(-c2ccc(C(=O)N3CCN(S(=O)(=O)c4ccc(OC(F)(F)F)cc4)CC3)cc2)n1	3.3	-0.2	1.0	4.3	-3.4	nt	nt	nt	nt	nt	nt
Cc1cc(NC(=O)c2ccc(C)o2)no1	-3.4	-2.2	-2.3	2.7	1.5	-4.2	nt	nt	nt	nt	nt
S=c1[nH]nc(-c2cc(-c3ccccc3)n[nH]2)n1/N=C/C=C/c1ccco1	29.2	11.6	4.9	62.4*	31.0	-3.3	nt	nt	nt	0.7	1.1
